Test results: ChEMBL document CHEMBL5038571, “Design and Synthesis of EZH2-Based PROTACs to Degrade the PRC2 Complex for Targeting the Noncatalytic Activity of EZH2” (J Med Chem, 2021)
Calls of active or inactive are those of the source. The rule behind the calls is not given here.

Columns and labels:
[1] = biological target: T1, Protein cereblon/Histone-lysine N-methyltransferase EZH2 (Homo sapiens) (UniProt Q15910+Q96SW2); assay: PROTAC activity at CRBN E3 ligase/EZH2 in PRC2 complex in human SK-OV-3 cells assessed as induction of EED degradation by measuring reduction in EED protein level at 1 uM incubated for 48 hrs by Western blot analysis; format: cell-based
In short: (§1)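 Cells cultured in DMEM or RPMI 1640 with 10% FBS and 1% penicillin-streptomycin, 37 °C, 5% CO2; exposed to 1 μM compound for 48 h. Lysates run on SDS-PAGE and transferred to nitrocellulose. Blocked 2 h in 5% skim milk, primary antibody overnight at 4 °C, then secondary antibody. Chemiluminescent detection of PRC2 subunits and H3K27me3.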

A549 = assay: Downregulation of CHEK1 mRNA expression in human A549 cells at 10 uM incubated for 48 hrs by qRT-PCR analysis; format: functional, cell-based
In short: (§2)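 Cells treated 48 h. Total RNA extracted with Trizol, reverse-transcribed, and SYBR RT-qPCR run: 95 °C 30 s, then 40 cycles of 95 °C 6 s and 60 °C 20 s. mRNA normalized to the DMSO-treated group. Mean SD of three independent experiments, t-test versus DMSO.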

[2] = biological target: T1, Protein cereblon/Histone-lysine N-methyltransferase EZH2 (Homo sapiens); assay: PROTAC activity at CRBN E3 ligase/EZH2 in PRC2 complex in human WSUDLCL2 cells assessed as reduction in H3K27me3 protein level at 1 uM measured after 48 to 72 hrs by Western blot analysis; format: cell-based; details: time 48-72 hrs
[3] = biological target: T1, Protein cereblon/Histone-lysine N-methyltransferase EZH2 (Homo sapiens); assay: PROTAC activity at CRBN E3 ligase/EZH2 in PRC2 complex in human A2780 cells assessed as induction of EZH2 degradation by measuring reduction in EZH2 protein level at 1 uM incubated for 48 hrs by Western blot analysis; format: cell-based
In short: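 Cancer cell lines exposed to 1 μM compound for 48 h. Lysates immunoblotted (SDS-PAGE, nitrocellulose, 5% milk block, primary antibody overnight at 4 °C) for EZH2, SUZ12, EED, RbAp48 and H3K27me3. Bands quantified by densitometry and normalized to GAPDH.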

WSUDLCL2 [4] = assay: Antiproliferative activity against human WSUDLCL2 cells harboring EZH2-Y641F mutant assessed as inhibition of cell growth at 10 uM incubated for 9 days by optical microscopic analysis; format: functional, cell-based; details: time 9.0 day
In short: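 WSU-DLCL-2 cells seeded at 5 × 10³ per well, incubated 24 h, then exposed to 10 μM compound for 9 days with medium refreshed. Cells photographed and counted on days 1, 3, 5, 7 and 9. Mean SD of three independent experiments, t-test versus DMSO.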

MDA-MB-468 = assay: Downregulation of […] mRNA expression in human MDA-MB-468 cells at 10 uM incubated for 48 hrs by qRT-PCR analysis; format: functional, cell-based; in short: as §2
WSUDLCL2 [5] = assay: Upregulation of ADRB2 mRNA expression in human WSUDLCL2 cells at 1 uM incubated for 48 hrs by qRT-PCR analysis; format: functional, cell-based
In short: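 WSU-DLCL-2 or Pfeiffer cells treated 48 h. Trizol RNA extraction, reverse transcription, SYBR qPCR (95 °C 30 s; 40 cycles of 95 °C 6 s, 60 °C 20 s). mRNA normalized to DMSO-treated cells; mean ± SD of three independent experiments, t-test.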

[6] = biological target: T1, Protein cereblon/Histone-lysine N-methyltransferase EZH2 (Homo sapiens); assay: PROTAC activity at CRBN E3 ligase/EZH2 in PRC2 complex in human SK-OV-3 cells assessed as reduction in H3K27me3 level at 1 uM incubated for 48 hrs by Western blot analysis; format: cell-based; in short: as §1
[7] = biological target: T1, Protein cereblon/Histone-lysine N-methyltransferase EZH2 (Homo sapiens); assay: PROTAC activity at CRBN E3 ligase/EZH2 in PRC2 complex in human WSUDLCL2 cells assessed as induction of EZH2 degradation at 1 uM incubated for 48 hrs by Western blot analysis relative to control; format: cell-based
In short: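 WSU-DLCL-2 cells exposed to 1 μM compound for 48 h, with DMSO-treated cells as control. Bands quantified by densitometry and normalized to GAPDH. Mean SD from three independent experiments, t-test versus DMSO.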

WSUDLCL2 [8] = assay: Effect on Histone H3 methylation in human WSUDLCL2 cells assessed as reduction in H3K27me1 levels at upto 10 uM incubated for 48 hrs by Western blot analysis; format: functional, cell-based; details: dose microM <=10, time 48.0 hrs
In short: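 Lysates run on SDS-PAGE and transferred to nitrocellulose. Membranes blocked with 5% skim milk for 2 h, primary antibody applied overnight at 4 °C, then secondary antibody and chemiluminescent detection of histone H3 methylation marks.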

[9] = biological target: T1, Protein cereblon/Histone-lysine N-methyltransferase EZH2 (Homo sapiens); assay: PROTAC activity at CRBN E3 ligase/EZH2 in PRC2 complex in human WSUDLCL2 cells assessed as downregulation of EED expression at 1 uM pretreated with EED226 for 4 hrs followed by compound addition and measured after 48 hrs by Western blot analysis; format: cell-based
In short: (§3)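 WSU-DLCL-2 cells pretreated 4 h with the named inhibitor, then compound added and incubated a further 48 h. EZH2, SUZ12, EED and RbAp48 measured by western blot (nitrocellulose transfer, skim-milk block, primary antibody overnight at 4 °C, chemiluminescent detection).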

[10] = biological target: T2, Histone-lysine N-methyltransferase EZH1 (Homo sapiens, UniProt Q92800); assay: Inhibition of recombinant full length human N-terminal FLAG-tagged EZH1 in PRC2 complex expressed in baculovirus system using SAM as substrate preincubated for 15 mins followed by substrate addition and measured after 60 mins by AlphaLISA immunodetection assay
T2 sequence (Q92800 whole entry): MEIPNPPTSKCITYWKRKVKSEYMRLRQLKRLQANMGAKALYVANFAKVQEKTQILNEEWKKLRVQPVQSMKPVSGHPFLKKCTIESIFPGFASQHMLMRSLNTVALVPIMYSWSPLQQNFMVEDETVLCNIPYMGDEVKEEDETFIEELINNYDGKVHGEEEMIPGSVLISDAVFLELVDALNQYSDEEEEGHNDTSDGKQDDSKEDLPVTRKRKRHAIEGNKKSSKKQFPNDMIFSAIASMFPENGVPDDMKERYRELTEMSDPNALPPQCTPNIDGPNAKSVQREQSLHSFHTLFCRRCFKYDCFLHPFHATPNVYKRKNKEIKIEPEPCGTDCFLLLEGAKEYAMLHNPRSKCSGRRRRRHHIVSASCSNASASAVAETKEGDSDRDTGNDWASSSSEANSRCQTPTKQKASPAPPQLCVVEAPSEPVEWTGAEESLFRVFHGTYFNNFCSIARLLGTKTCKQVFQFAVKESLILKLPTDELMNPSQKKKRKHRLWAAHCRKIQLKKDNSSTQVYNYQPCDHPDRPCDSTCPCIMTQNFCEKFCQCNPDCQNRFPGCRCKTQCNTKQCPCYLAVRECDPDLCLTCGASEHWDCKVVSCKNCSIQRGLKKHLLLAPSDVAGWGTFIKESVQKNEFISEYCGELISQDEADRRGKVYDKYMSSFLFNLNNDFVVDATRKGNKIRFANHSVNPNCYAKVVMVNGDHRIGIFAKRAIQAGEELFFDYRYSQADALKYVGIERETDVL

[11] = biological target: T1, Protein cereblon/Histone-lysine N-methyltransferase EZH2 (Homo sapiens); assay: PROTAC activity at CRBN E3 ligase/EZH2 in PRC2 complex in human WSUDLCL2 cells assessed as downregulation of EZH2 expression at 1 uM pretreated with MG-132 for 4 hrs followed by compound addition and measured after 48 hrs by Western blot analysis; format: cell-based; in short: as §3

T1 sequence (Q15910 whole entry, looked up): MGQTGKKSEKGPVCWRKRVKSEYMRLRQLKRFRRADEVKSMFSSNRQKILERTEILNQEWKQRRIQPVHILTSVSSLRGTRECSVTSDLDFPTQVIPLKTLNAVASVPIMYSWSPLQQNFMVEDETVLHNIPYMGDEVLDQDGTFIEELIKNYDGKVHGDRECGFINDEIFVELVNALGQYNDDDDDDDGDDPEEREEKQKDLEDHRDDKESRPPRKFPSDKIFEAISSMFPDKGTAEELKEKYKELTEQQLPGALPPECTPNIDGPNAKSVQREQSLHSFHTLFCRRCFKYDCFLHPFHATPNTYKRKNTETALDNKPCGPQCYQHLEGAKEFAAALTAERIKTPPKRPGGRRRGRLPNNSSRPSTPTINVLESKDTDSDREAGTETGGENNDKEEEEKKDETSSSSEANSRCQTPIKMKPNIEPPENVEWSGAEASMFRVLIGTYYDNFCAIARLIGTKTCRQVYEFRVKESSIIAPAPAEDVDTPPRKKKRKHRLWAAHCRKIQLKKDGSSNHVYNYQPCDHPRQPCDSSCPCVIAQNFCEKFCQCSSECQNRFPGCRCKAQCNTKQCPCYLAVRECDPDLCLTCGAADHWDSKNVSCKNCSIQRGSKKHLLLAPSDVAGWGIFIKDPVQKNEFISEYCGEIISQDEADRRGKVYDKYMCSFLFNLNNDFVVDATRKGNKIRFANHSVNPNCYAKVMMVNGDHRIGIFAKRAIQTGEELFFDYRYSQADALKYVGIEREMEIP
T1 sequence (Q96SW2 whole entry, looked up): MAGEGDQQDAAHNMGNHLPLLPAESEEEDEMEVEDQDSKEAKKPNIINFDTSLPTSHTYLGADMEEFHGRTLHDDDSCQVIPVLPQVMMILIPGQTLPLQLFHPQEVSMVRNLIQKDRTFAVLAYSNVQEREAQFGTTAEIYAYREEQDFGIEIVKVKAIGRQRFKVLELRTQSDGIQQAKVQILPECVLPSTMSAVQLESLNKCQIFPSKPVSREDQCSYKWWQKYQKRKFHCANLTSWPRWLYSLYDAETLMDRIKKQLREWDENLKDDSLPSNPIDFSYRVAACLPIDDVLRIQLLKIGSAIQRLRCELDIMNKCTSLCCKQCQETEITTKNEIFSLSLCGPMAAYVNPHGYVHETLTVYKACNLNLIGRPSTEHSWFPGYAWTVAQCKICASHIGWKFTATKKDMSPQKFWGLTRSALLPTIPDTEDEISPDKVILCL

In the case of `CCN(c1cc(-c2ccc(CN3CCN(CCCCCCCOc4cccc5c4C(=O)N(C4CCC(=O)NC4=O)C5=O)CC3)cc2)cc(C(=O)NCc2c(C)cc(C)[nH]c2=O)c1C)C1CCOCC1` (stereo not drawn), the Activity [1] is reported as “Active”, the Activity (A549) is reported as “Active” and the Activity [2] is reported as “Active”. The Activity [3] was “Active”, the Activity (WSUDLCL2 [4]) was “Active” and the Activity (MDA-MB-468) was “Active”. The Activity (WSUDLCL2 [5]) was “Active”, the Activity [6] was “Active” and the Activity [7] was 72%. For the same molecule, the Activity (WSUDLCL2 [8]) was “inactive”, the Activity [9] was “Active” and the IC50 [10] was 179 nM. The Activity [11] was “inactive”.
